Results of several laboratories.
Lines come from different studies, so protocols differ.
Oprk1: Kappa-type opioid receptor (Oprk1, Mus musculus, UniProt P33534)
FPR1: fMet-Leu-Phe receptor (FPR1, Homo sapiens, UniProt P21462)
CES2: Cocaine esterase (CES2, Homo sapiens, UniProt O00748)
SLC6A2: Sodium-dependent noradrenaline transporter (SLC6A2, Homo sapiens, UniProt P23975)

Structure (SMILES)	target	read-out	action	technique	setting	endpoint	result
CC(C)[C@@H](CN1CCc2ccccc2C1)NC(=O)c1c(Cl)cncc1Cl	Oprk1	ligand displacement	–	radioligand	–	Ki	39.7 µM
N#Cc1ccc(C[C@H](Nc2nnc(-c3cccc(Br)c3)o2)C(=O)N2CCc3ccccc32)cc1	FPR1	calcium signal	agonist	–	–	EC50	27 µM
O=C(CCNC(=O)CNC(=O)CC(c1ccccc1)(c1ccccc1)c1ccccc1)NC[C@@H]1CCCN(Cc2ccc(F)nc2)C1	Muscarinic acetylcholine receptor M5 (CHRM5, Homo sapiens, UniProt P08912)	ligand displacement	–	radioligand	cell membranes	IC50	> 30 µM
COc1cc2c(cc1OC)C(=O)/C(=C/c1ccc(C)cc1Cl)C2	CES2	enzyme activity	inhibitor	fluorescence	with preincubation	IC50	> 100 µM
CNC(=O)[C@@]12C[C@@H]1[C@@H](n1cnc3c(Nc4ccccc4)nc(C#Cc4ccc(Cl)s4)nc31)[C@H](O)[C@@H]2O	SLC6A2	ligand displacement	–	radioligand	–	Ki	2.5 µM
COc1cc2c(cc1OC)C(=O)/C(=C/c1ccc(O)cc1)C2	CES2	enzyme activity	inhibitor	fluorescence	with preincubation	IC50	1.89 µM
CC(=O)N[C@@H](C)c1cc(Cl)ccc1C1CCN(C(=O)[C@@H]2CN(C(C)(C)C)C[C@H]2c2ccc(F)cc2F)CC1	Melanocortin receptor 4 (MC4R, Homo sapiens, UniProt P32245)	cAMP	agonist	–	–	EC50	0.0078 µM
CC(C)[C@@H](CN1CCc2ccccc2C1)NC(=O)c1cccc(-c2ccc(F)cc2)c1	Oprk1	ligand displacement	–	radioligand	–	Ki	13 µM
CCOC(=O)[C@@]12C[C@@H]1[C@@H](n1cnc3c(NCCCCCc4ccccc4)nc(C#Cc4ccc(Cl)s4)nc31)[C@H](O)[C@@H]2O	SLC6A2	ligand displacement	–	radioligand	–	Ki	0.82 µM
COc1cc2c(cc1OC)C(=O)/C(=C/C1CCCCC1)C2	CES2	enzyme activity	inhibitor	fluorescence	with preincubation	IC50	2.42 µM
N#CC[C@@]12C[C@@H]1[C@@H](n1cnc3c(NCc4cccc(Cl)c4)nc(C#Cc4ccc(Cl)s4)nc31)[C@H](O)[C@@H]2O	SLC6A2	ligand displacement	–	radioligand	–	Ki	4.1 µM
CN1C(=O)C(c2c(-c3ccc(Cl)cc3)[nH]c3c2c(=O)[nH]c(=O)n3C)c2ccccc21 (stereo not shown)	WD repeat-containing protein 91 (Homo sapiens, UniProt A4D1P6)	binding	–	SPR	–	Kd	2 µM
CCOC(=O)[C@@]12C[C@@H]1[C@@H](n1cnc3c(NCCCCCCc4ccccc4)nc(C#Cc4ccc(Cl)s4)nc31)[C@H](O)[C@@H]2O	SLC6A2	ligand displacement	–	radioligand	–	Ki	5.4 µM
CC(C)Oc1ccc2c(=O)c(-c3ccccc3)coc2c1	CES2	enzyme activity	inhibitor	fluorescence	with preincubation	IC50	> 100 µM
Cc1cccc(-c2nnc(N[C@@H](Cc3ccc(C#N)cc3)C(=O)N3CCc4ccccc43)o2)c1	FPR1	calcium signal	agonist	–	–	EC50	19.4 µM
COc1ccc(/C=C2\Cc3cc(OC)c(OC)cc3C2=O)cc1OC	CES2	enzyme activity	inhibitor	fluorescence	with preincubation	IC50	> 100 µM
OC[C@@]12C[C@@H]1[C@@H](n1cnc3c(N[C@@H](C4CCC4)C4CC4)nc(C#Cc4ccc(Cl)s4)nc31)[C@H](O)[C@@H]2O	SLC6A2	ligand displacement	–	radioligand	–	Ki	1.8 µM
CC(C)[C@H](CN1CCc2ccccc2C1)NC(=O)c1ccc([N+](=O)[O-])s1	Oprk1	ligand displacement	–	radioligand	–	Ki	9.3 µM
CN1C(C(=O)Nc2ccccn2)=C(O)c2ccccc2S1(=O)=O	CES2	enzyme activity	inhibitor	fluorescence	with preincubation	IC50	> 100 µM
